KDM4C inh = KDM4C (human) demethylase inhibition. inhibition, % at 12.5 µM. 96,000 tested, 0.15% active. GST-KDM4C 2-372, H3K9me3 peptide, LANCE TR-FRET. AID 720574. Q9H3R0;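 active means mean replicate inhibition above about 25%, with at least 55% of replicates also reaching it, limit read from the data, passing the limit was not always enough; inconclusive means only one of those two conditions met; inactive means neither condition met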
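reagent = H3K9me3 peptide substrate, Fe(II), 2-oxoglutarate | system = GST-tagged GASC-1 (JMJD2C) catalytic fragment, aa 2-372 | amount = enzyme final amount 10 nM | read-out = Fall in 671/618 emission ratio as inhibition | medium = HEPES buffer, pH 7.5, plus ascorbate | schedule = 30 min reaction, 60 min detection, RT | measured by = LANCE TR-FRET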
IDH1 mut inh = blocks human IDH1 R132H reductase activity | 70,000 tested, 0.18% active | diaphorase/resazurin fluorescence, 60 min | inhibition, % at 10 µM | AID 624101; in the data active means inhibition above about 34%; inconclusive means no clear call, values can overlap the other calls; inactive means below about 11%
Target sequence (O75874 whole entry R132H): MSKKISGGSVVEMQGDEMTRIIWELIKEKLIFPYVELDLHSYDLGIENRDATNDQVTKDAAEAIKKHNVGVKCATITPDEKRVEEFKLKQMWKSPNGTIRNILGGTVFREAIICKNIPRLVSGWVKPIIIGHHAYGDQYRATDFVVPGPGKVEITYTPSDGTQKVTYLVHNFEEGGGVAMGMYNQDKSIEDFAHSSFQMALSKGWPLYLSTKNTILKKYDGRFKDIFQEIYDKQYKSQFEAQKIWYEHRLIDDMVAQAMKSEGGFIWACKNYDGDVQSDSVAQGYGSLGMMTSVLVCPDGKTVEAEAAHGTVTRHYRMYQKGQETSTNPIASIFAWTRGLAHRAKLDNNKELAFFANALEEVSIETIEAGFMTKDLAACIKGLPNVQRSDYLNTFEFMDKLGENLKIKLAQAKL
Pf Dd2 growth = inhibitors of Plasmodium falciparum Dd2 growth | 94,000 tested, 2.3% active | P. falciparum Dd2 growth, SYBR Green, 72 h; hits give low values | activity change, % at 10 µM; in the data active means activity change below about -80%; inconclusive means no clear call, values can overlap the other calls
T cruzi growth-1 = T. cruzi proliferation inhibition. AID 624255. T. cruzi beta-gal in NIH3T3, GalScreen luminescence, 90 h. 77,000 tested, 5.9% active. inhibition, % at 8.34 µM;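 active means mean inhibition above about 93%, with at least 55% of replicates each passing it, limit read from the data, passing the limit was not always enough; inconclusive means only one of those two conditions holds; inactive means neither condition holds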
T cruzi growth-2 = Trypanosoma cruzi proliferation inhibition. shares compounds with T cruzi growth-1. T. cruzi beta-gal in NIH3T3, GalScreen luminescence, 90 h. inhibition, % at 8.35 µM. 5,600 tested, 72% active. AID 651739;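 active means mean replicate inhibition above about 95% and at least 55% of replicates individually reaching it, limit read from the data; inconclusive means only one of the two criteria is met; inactive means neither criterion is met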
T cruzi growth-3 = blocks T. cruzi growth in NIH3T3 host cells | shares compounds with T cruzi growth-1 | T. cruzi beta-gal in NIH3T3, GalScreen luminescence, 90 h | inhibition, % at 2.09 µM | 5,600 tested, 21% active | AID 651740;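 active means mean inhibition above about 95%, with at least 55% of replicates also reaching it, limit read from the data; inconclusive means meets just one of the two conditions; inactive means meets neither condition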
3T3 cytotox = kills mouse NIH/3T3 fibroblasts; 5,600 tested, 14% active; AID 651742; NIH/3T3 viability, CellTiter-Glo ATP luminescence, 90 h; shares compounds with T cruzi growth-1; cytotoxicity (signal decrease), % at 8.35 µM;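 active means mean signal decrease across replicates above about 35% based on untreated-well scatter, with enough replicates individually passing, limit read from the data; inconclusive means no rule stated though some were filed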
3T3 cytotox 2 = NIH/3T3 (mouse) viability loss; shares compounds with T cruzi growth-1; NIH/3T3 viability, CellTiter-Glo ATP luminescence, 90 h; inhibition, % at 24.9 µM; 5,600 tested, 56% active; AID 651744;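 active means mean loss of cell viability signal at or above a set limit, and enough replicates individually reaching it; inconclusive means meets only the mean limit or only the replicate share; inactive means meets neither condition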
Numbers stand for hits; i = inactive; ? = inconclusive; nt = not tested or not shown. Most compounds without a hit are left out; they make up all but 5.9% or so of the library.

SMILES | KDM4C inh | IDH1 mut inh | Pf Dd2 growth | T cruzi growth-1 | T cruzi growth-2 | T cruzi growth-3 | 3T3 cytotox | 3T3 cytotox 2
O=C(C[C@H]1C[C@@H]2c3cc(NC(=O)C4CCOCC4)ccc3O[C@@H]2[C@H](CO)O1)NCCc1ccccc1 | i | i | i | i | nt | nt | nt | nt
Cc1ccc(S(=O)(=O)N[C@H]2CC[C@@H](CCNC(=O)Nc3ccc(Cl)cc3)O[C@H]2CO)cc1 | i | i | i | i | nt | nt | nt | nt
C[C@H](CO)N1C[C@H](C)[C@@H](CN(C)Cc2ccccc2)Oc2cc(C#CC3CC3)ccc2S1(=O)=O | i | i | i | 128 | 97 | i | i | 105
COc1cccc(CN2CCCCN3[C@@H](CO)[C@H](c4ccc(C#Cc5cccnc5)cc4)[C@@H]3C2)c1 | i | nt | i | 117 | 109 | i | i | 103
COC(=O)C[C@@H]1C[C@H]2c3cc(N(C)C)ccc3O[C@H]2[C@@H](CO)O1 | nt | i | i | i | nt | nt | nt | nt
COc1cccc(S(=O)(=O)N2CCCCN3[C@H](CO)[C@H](c4ccc(-c5cccnc5)cc4)[C@@H]3C2)c1 | i | nt | i | 118 | 103 | i | i | i
COC(=O)c1cc(C)cc(OC)c1C1C(=O)C(=O)c2c(O)cccc2C1=O (stereo not drawn) | nt | i | nt | nt | nt | nt | nt | nt
CN(C)c1ccc2c(c1)[C@@H]1C[C@H](CC(=O)O)O[C@@H](CO)[C@@H]1O2 | i | i | i | i | nt | nt | nt | nt
O=C(C[C@H]1C=C[C@H](NC(=O)NC2CCCCC2)[C@H](CO)O1)NCc1ccc(Cl)cc1 | i | i | i | i | nt | nt | nt | nt
C[C@@H]1CN([C@H](C)CO)C(=O)Cc2cc(NS(=O)(=O)c3ccc(Cl)cc3)ccc2O[C@H]1CN(C)Cc1ccc(Cl)c(Cl)c1 | i | i | i | 97 | 108 | 107 | i | 103
CC(C)NC(=O)N(C)C[C@H]1Oc2cc(-c3ccncc3)ccc2S(=O)(=O)N([C@@H](C)CO)C[C@@H]1C | i | i | i | 109.6 | i | i | i | i
CC(C)CC#Cc1ccc2c(c1)O[C@H](CN(C)Cc1ccccn1)[C@@H](C)CN([C@@H](C)CO)S2(=O)=O | i | i | i | 132 | 97 | 114 | i | 105
C[C@H](CO)N1C[C@H](C)[C@H](CN(C)C(=O)Nc2ccc(F)cc2)Oc2cc(-c3ccncc3)ccc2S1(=O)=O | i | nt | i | i | nt | nt | nt | nt
N#C[C@@H]1N[C@H](CO)[C@@H]1c1ccc(C#Cc2ccccc2F)cc1 | i | nt | i | i | nt | nt | nt | nt
COc1ccc(NC(=O)N2CCCCN3[C@H](C2)[C@@H](c2ccc(-c4ccccc4C)cc2)[C@@H]3CO)cc1 | i | nt | i | 98.4 | 97.8 | i | i | 104.0
COc1ccc(C#Cc2ccc([C@H]3[C@@H](CO)N4CCCCN(C(=O)Nc5ccc(F)cc5)C[C@H]34)cc2)cc1 | i | nt | i | i | nt | nt | nt | nt
OC[C@H]1[C@H](c2ccc(-c3ccccc3F)cc2)[C@H]2CN(Cc3cccnc3)CCCCN21 | i | nt | i | i | nt | nt | nt | nt
C[C@@H]1CCCCO[C@@H](CN(C)S(=O)(=O)c2cccs2)[C@H](C)CN([C@@H](C)CO)C(=O)c2cc(NC(=O)CCC(F)(F)F)ccc2O1 | i | nt | i | i | nt | nt | nt | nt
Cc1ccc(S(=O)(=O)N(C)C[C@@H]2OCCCC[C@@H](C)Oc3ccc(NS(=O)(=O)c4ccc(Cl)cc4)cc3C(=O)N([C@@H](C)CO)C[C@@H]2C)cc1 | i | nt | i | 110.4 | 99.6 | 113.1 | i | 45.5
COc1cccc(C#Cc2ccc([C@@H]3[C@@H](C#N)N(C(=O)C4CCCC4)[C@@H]3CO)cc2)c1 | i | nt | i | nt | nt | nt | nt | nt
CCC(=O)N1CC2(C1)CN(Cc1ccc(OC)cc1)[C@H](CO)c1[nH]c3cc(OC)ccc3c12 | i | nt | i | nt | nt | nt | nt | nt
Cn1cnc(S(=O)(=O)N2CC[C@H]3[C@H](CO)Nc4ccc(-c5cccc(F)c5)cc4[C@H]32)c1 | i | nt | i | 110.1 | 98.8 | i | i | i
C[C@@H]1CN([C@@H](C)CO)C(=O)c2cc(NS(=O)(=O)c3ccc(Cl)cc3)ccc2O[C@@H](C)CCCCO[C@H]1CN(C)S(=O)(=O)c1ccc(Cl)cc1 | i | i | i | 111 | 108 | i | i | i
CCCC(=O)N1CC2(C1)CN(Cc1ccncc1)[C@H](CO)c1[nH]c3cc(OC)ccc3c12 | i | nt | i | nt | nt | nt | nt | nt
COc1ccc(NC(=O)Nc2ccc3c(c2)C(=O)N([C@@H](C)CO)C[C@@H](C)[C@H](CN(C)C(=O)Nc2ccc(F)cc2)OCCCC[C@H](C)O3)cc1 | i | i | i | nt | nt | nt | nt | nt
SMILES | KDM4C inh | IDH1 mut inh | Pf Dd2 growth | T cruzi growth-1 | T cruzi growth-2 | T cruzi growth-3 | 3T3 cytotox | 3T3 cytotox 2
CN(C)CC#Cc1ccc([C@@H]2[C@@H](CO)N3CCCCN(S(=O)(=O)c4ccccc4F)C[C@H]23)cc1 | i | nt | i | 111.0 | 97.9 | i | i | 84.6
N#C[C@H]1[C@@H](c2ccccc2C2=CCCC2)[C@H](CO)N1C(=O)C1CC1 | i | nt | i | nt | nt | nt | nt | nt
Cc1ccc(S(=O)(=O)N(C)C[C@H]2OCCCC[C@@H](C)Oc3ccc(NC(=O)Nc4ccc5c(c4)OCO5)cc3C(=O)N([C@@H](C)CO)C[C@H]2C)cc1 | i | i | i | nt | nt | nt | nt | nt
OC[C@@H]1[C@H](c2ccc(Br)cc2)[C@H]2CN(Cc3ccccn3)CCCCN12 | i | nt | i | 97 | 99 | i | i | i
CCCC#Cc1ccc([C@H]2[C@H]3CN(S(=O)(=O)c4ccccc4F)CCCCN3[C@H]2CO)cc1 | i | nt | i | ? | 111.3 | i | i | 104.7
O=C(Nc1ccc(Cl)cc1)N1C[C@@H]2[C@H](c3ccccc31)[C@H](CO)N2CC1CCCCC1 | i | nt | i | 117.8 | 110.8 | i | i | 103.4
CC(=O)N(C)C[C@H]1Oc2cc(C#CC3CCCCC3)ccc2S(=O)(=O)N([C@H](C)CO)C[C@@H]1C | i | i | i | ? | 103.5 | i | 42.0 | ?
C[C@H]1CN([C@@H](C)CO)C(=O)c2cc(NC(=O)Nc3cccc4ccccc34)ccc2O[C@H]1CN(C)Cc1ccccc1 | i | i | i | i | nt | nt | nt | nt
COc1ccc(NC(=O)Nc2ccc3c(c2)C(=O)N([C@@H](C)CO)C[C@@H](C)[C@H](CN(C)CC2CCCCC2)OCCCC[C@@H](C)O3)cc1 | i | nt | i | ? | 98 | i | i | 104
CC(C)C#Cc1ccc2c(c1)O[C@@H](CN(C)Cc1ccccc1)[C@H](C)CN([C@@H](C)CO)S2(=O)=O | i | i | i | i | nt | nt | nt | nt
COc1ccc(S(=O)(=O)N(C)C[C@@H]2OCCCC[C@H](C)Oc3ccc(NS(=O)(=O)c4cccs4)cc3C(=O)N([C@@H](C)CO)C[C@H]2C)cc1 | i | i | i | i | nt | nt | nt | nt

Bioassay records from PubChem BioAssay.
